According to ChEMBL document CHEMBL3526015, “Metabolism of the c-Fos/activator protein-1 inhibitor T-5224 by multiple human UDP-glucuronosyltransferase isoforms” (Drug Metab Dispos, 2011):

Columns and labels:
[1] = biological target: T1, UDP-glucuronosyltransferase 1A1 (Homo sapiens, UniProt P22309); experiment: Drug metabolism assessed as human UGT1A1-mediated T-5224 acyl O-glucuronide formation at 10 uM […] in presence of beta-estradiol by HPLC method; format: ADME; settings: recombinant enzyme
T1 sequence (P22309 whole entry): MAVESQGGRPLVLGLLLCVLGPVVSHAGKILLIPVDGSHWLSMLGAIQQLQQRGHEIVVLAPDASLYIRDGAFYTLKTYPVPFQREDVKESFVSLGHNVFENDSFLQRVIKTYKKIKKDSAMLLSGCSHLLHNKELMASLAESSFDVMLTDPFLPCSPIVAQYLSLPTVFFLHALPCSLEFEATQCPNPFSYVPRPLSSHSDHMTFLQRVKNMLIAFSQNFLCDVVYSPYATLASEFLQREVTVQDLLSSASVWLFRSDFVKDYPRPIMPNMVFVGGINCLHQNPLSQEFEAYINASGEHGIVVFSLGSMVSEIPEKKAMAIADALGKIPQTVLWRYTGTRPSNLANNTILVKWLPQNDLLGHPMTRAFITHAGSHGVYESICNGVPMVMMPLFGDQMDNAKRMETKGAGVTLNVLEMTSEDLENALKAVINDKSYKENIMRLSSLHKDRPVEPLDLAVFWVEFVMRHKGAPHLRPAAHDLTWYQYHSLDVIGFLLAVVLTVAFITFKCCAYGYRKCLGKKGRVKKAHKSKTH
How it was run: (§1)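 Pooled human liver microsomes or recombinant UGT1A1 were incubated with 10 μM T-5224, 2 mM UDPGA and β-estradiol at 0–500 μM (2% DMSO), in Tris-HCl/MgCl2/alamethicin buffer. Incubation was 10 min (liver microsomes) or 60 min (UGT1A1) at 37°C. G2/G3 were read by HPLC at 290 nm, as mean ± SD, n = 3.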

[2] = biological target: T1, UDP-glucuronosyltransferase 1A1; experiment: Drug metabolism assessed as human UGT1A1-mediated T-5224 hydroxyl O-glucuronide formation at 10 uM […] in presence of beta-estradiol by HPLC method; format: ADME; settings: recombinant enzyme; how it was run: as §1
Liver microsome [3] = experiment: Drug metabolism in human liver microsomes assessed as T-5224 hydroxyl O-glucuronide formation after 10 to 60 mins by HPLC method; format: ADME
How it was run: (§2)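 Pooled liver (0.5 mg protein/mL) or intestinal (0.25 mg protein/mL) microsomes in 50 mM Tris-HCl pH 7.5, 8 mM MgCl2, alamethicin, 2% DMSO. T-5224 at 1–50 μM, 5 min preincubation at 37°C, started with 2 mM UDPGA. Incubated 10 min, or 20 min for intestinal microsomes at 1–5 μM. Acetonitrile stop, glucuronides by HPLC at 290 nm. Triplicates fitted to a substrate-inhibition model.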

[4] = Drug metabolism in human intestinal microsomes assessed as T-5224 hydroxyl O-glucuronide formation after 10 to 60 mins by HPLC method; format: ADME, Intestine, Microsome
How it was run: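 Pooled liver microsomes (0.5 mg/mL) were incubated 10 min. Pooled intestinal microsomes (0.25 mg/mL) ran 10 min at T-5224 10–50 μM and 20 min at 1–5 μM. Buffer was 50 mM Tris-HCl pH 7.5 with 8 mM MgCl2, alamethicin and 2 mM UDPGA, at 37°C, in triplicate. Glucuronides G2/G3 were read by HPLC at 290 nm and fitted for Vmax/Km.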

Liver microsome [5] = experiment: Drug metabolism in human liver microsomes assessed as Vmax/Km ratio for T-5224 acyl O-glucuronide formation per mg protein after 10 to 60 mins by HPLC method; format: ADME; how it was run: as §2
Liver microsome [6] = experiment: Drug metabolism in pooled human liver microsomes assessed as T-5224 hydroxyl O-glucuronide formation at 10 uM after 10 mins by HPLC method; format: ADME
How it was run: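 T-5224 at 10 μM incubated for 10 min at 37°C with UDPGA (2 mM) in pooled liver (0.5 mg protein/mL) or intestinal (0.25 mg protein/mL) microsomes. Buffer was 50 mM Tris-HCl pH 7.5 with 8 mM MgCl2 and alamethicin, after 5 min preincubation. Stopped with acetonitrile; glucuronides quantified by HPLC at 290 nm.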

Cytochrome P450 2C8 = biological target: T2, Cytochrome P450 2C8 (Homo sapiens, UniProt P10632); experiment: Drug metabolism assessed as human CYP2C8-mediated metabolite formation at 2 uM after 30 mins by HPLC method; format: ADME; settings: recombinant enzyme, 0.5 h
T2 sequence (P10632 whole entry): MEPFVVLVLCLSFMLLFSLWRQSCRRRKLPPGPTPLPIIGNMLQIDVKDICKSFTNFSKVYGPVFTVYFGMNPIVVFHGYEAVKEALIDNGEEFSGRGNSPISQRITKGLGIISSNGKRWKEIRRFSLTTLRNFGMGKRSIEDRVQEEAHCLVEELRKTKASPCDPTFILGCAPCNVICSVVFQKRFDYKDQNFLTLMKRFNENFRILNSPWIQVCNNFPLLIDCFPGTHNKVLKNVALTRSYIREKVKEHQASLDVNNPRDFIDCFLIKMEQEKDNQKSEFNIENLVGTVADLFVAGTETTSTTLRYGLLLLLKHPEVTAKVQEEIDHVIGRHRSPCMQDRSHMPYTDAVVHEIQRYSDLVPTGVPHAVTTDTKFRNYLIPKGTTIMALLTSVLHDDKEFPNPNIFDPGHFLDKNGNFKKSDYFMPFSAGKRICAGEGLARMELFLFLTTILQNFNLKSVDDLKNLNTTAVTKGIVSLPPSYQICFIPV
How it was run: (§3)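 Each recombinant human P450 was used at 50 pmol/mL with an NADPH-generating system and 2 μM 14C-T-5224 (0.5% DMSO final). Buffer was 100 mM Tris-HCl pH 7.5, except 100 mM potassium phosphate pH 7.4 for CYP2A6 and CYP2C9*1. Incubation ran 30 min at 37°C and was stopped with acetonitrile/methanol. Radioactive metabolite peaks were detected by C18 HPLC.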

Cytochrome P450 2C19 = Cytochrome P450 2C19 (Homo sapiens, UniProt P33261); experiment: Drug metabolism assessed as human CYP2C19-mediated metabolite formation at 2 uM after 30 mins by HPLC method; format: ADME; settings: recombinant enzyme, 0.5 h; how it was run: as §3
Sequence of Cytochrome P450 2C19 (P33261 whole entry): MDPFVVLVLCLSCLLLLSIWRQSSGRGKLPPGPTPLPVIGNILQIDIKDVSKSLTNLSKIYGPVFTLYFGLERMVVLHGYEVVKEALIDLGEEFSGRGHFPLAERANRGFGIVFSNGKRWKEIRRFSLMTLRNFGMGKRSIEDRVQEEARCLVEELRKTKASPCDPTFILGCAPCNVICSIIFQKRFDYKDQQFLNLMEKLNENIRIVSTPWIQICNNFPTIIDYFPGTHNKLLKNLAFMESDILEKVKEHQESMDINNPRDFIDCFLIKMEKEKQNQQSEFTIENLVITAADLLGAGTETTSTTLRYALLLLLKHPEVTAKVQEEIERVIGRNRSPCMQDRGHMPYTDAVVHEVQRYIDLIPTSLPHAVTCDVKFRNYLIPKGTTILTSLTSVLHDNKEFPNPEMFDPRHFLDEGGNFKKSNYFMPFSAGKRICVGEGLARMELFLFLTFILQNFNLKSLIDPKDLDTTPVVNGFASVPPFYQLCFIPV

Drug metabolism [1]: metabolite_not_detected
Drug metabolism [2]: metabolite_detected
Km (Liver microsome [3]): 15.7 µM
Km [4]: 3.06 µM
Vmax/Km (Liver microsome [5]): 44 µL/min
Drug metabolism (Liver microsome [6]): metabolite_detected
Drug metabolism (Cytochrome P450 2C8): metabolite_not_detected
Drug metabolism (Cytochrome P450 2C19): metabolite_not_detected
Compound: O=C(O)CCc1cc(C(=O)c2ccc(OC3CCCC3)cc2O)ccc1OCc1ccc2c(O)noc2c1
